Test results as given in the M2OR odorant receptor database.
Where a chain is given by its changes, count along the chain named.

Tests used:
Settings in all cases: stereoisomer not certain
[1] = molecular target: T1, OR6S1 (Homo sapiens) (UniProt Q8NH40)
T1 sequence (whole entry): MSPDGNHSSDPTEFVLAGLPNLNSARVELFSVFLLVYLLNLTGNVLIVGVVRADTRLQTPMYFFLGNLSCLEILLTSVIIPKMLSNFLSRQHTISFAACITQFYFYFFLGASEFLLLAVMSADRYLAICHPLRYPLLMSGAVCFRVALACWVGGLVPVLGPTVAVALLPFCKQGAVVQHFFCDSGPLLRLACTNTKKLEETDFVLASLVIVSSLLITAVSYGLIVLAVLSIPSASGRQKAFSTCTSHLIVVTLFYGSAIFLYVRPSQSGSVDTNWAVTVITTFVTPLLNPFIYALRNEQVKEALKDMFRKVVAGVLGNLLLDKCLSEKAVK
Method in brief: (§1)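 Whether a receptor–molecule pair is responsive (active) rests on the original authors' judgment that its measured signal was statistically different from baseline. Pairs without that judgment are non-responsive (inactive). Sources used varied assay methods, commonly transient luciferase assays in mammalian cell lines.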

[2] = system: T2, OR6S1 T42I V156I
T2 sequence (whole entry): T1 sequence (whole entry) with T42I, V156I
Method in brief: as §1

[3] = molecular target: T3, OR6T1 (Homo sapiens) (UniProt Q8NGN1)
T3 sequence (whole entry): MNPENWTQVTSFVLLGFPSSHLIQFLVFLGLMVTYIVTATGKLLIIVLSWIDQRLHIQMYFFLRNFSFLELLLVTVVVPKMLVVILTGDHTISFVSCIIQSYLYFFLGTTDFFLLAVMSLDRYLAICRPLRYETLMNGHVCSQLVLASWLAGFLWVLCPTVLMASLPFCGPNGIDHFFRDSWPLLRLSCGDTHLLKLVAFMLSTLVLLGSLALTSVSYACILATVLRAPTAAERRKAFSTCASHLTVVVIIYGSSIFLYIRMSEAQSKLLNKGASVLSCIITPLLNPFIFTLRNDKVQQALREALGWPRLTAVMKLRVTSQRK
Method in brief: as §1

[4] = system: T4, OR6T1 N2D
T4 sequence (whole entry): T3 sequence (whole entry) with N2D
Method in brief: as §1

[5] = molecular target: T5, OR6V1 (Homo sapiens) (UniProt Q8N148)
T5 sequence (whole entry): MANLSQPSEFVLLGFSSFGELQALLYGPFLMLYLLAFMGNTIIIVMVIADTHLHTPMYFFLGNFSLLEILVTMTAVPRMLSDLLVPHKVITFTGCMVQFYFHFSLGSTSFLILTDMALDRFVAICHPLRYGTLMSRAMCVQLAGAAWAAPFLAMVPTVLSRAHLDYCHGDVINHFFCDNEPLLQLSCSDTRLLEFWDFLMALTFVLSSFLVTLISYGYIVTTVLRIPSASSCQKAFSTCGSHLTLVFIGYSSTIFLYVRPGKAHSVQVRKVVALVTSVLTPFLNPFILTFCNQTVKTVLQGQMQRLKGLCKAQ
Method in brief: as §1

[6] = molecular target: T6, OR6X1 (Homo sapiens) (UniProt Q8NH79)
T6 sequence (whole entry): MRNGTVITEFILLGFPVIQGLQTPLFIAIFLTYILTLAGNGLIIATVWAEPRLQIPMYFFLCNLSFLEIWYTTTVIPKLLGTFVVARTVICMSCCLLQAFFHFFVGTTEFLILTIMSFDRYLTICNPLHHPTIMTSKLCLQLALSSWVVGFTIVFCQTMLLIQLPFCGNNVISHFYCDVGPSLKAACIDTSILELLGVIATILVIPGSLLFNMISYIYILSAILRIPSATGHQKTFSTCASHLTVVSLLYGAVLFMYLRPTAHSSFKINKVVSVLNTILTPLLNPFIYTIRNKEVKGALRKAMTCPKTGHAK
Method in brief: as §1

[7] = molecular target: T7, OR6Y1 (Homo sapiens) (UniProt Q8NGX8)
T7 sequence (whole entry): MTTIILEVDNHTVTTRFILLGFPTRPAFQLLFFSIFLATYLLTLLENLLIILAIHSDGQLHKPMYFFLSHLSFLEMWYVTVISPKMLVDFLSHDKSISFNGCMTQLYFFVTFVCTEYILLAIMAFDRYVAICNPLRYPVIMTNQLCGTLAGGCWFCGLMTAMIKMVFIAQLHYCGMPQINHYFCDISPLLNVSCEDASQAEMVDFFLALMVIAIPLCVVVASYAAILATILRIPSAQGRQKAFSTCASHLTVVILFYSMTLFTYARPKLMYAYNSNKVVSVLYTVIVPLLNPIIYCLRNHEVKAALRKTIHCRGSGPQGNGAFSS
Method in brief: as §1

[8] = molecular target: T8, OR7A10 (Homo sapiens) (UniProt O76100)
T8 sequence (whole entry): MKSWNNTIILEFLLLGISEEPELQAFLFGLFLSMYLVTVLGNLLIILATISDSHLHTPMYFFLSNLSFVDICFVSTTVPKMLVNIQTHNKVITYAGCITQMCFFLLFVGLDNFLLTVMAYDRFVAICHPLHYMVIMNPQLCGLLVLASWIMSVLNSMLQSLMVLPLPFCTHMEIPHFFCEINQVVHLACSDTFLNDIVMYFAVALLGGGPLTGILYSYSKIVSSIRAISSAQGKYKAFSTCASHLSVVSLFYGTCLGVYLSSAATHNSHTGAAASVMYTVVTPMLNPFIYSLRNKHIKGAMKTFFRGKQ
Method in brief: as §1

[9] = molecular target: T9, OR7A17 (Homo sapiens) (UniProt O14581)
T9 sequence (whole entry): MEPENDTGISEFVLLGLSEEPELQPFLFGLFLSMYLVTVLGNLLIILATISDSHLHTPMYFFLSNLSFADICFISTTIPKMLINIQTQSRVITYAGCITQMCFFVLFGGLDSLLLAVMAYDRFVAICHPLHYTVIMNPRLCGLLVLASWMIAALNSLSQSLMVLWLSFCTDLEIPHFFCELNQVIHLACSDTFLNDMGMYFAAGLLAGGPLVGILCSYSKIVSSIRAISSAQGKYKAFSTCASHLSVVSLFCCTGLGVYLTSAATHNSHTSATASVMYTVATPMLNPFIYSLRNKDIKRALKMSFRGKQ
Method in brief: as §1

[10] = molecular target: T10, OR7A5 (Homo sapiens) (UniProt Q15622)
T10 sequence (whole entry): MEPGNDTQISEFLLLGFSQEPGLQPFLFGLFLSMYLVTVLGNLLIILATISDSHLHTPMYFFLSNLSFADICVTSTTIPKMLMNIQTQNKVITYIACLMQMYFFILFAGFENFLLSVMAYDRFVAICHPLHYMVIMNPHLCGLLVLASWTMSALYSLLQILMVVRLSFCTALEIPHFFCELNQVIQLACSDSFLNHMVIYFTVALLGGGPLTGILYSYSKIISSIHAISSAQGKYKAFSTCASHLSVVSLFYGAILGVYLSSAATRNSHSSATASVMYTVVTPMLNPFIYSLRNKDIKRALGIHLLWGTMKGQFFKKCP
Method in brief: as §1

[11] = system: T11, OR7A5 M81I
T11 sequence (whole entry): T10 sequence (whole entry) with M81I
Method in brief: as §1

[12] = molecular target: T12, OR7C1 (Homo sapiens) (UniProt O76099)
T12 sequence (whole entry): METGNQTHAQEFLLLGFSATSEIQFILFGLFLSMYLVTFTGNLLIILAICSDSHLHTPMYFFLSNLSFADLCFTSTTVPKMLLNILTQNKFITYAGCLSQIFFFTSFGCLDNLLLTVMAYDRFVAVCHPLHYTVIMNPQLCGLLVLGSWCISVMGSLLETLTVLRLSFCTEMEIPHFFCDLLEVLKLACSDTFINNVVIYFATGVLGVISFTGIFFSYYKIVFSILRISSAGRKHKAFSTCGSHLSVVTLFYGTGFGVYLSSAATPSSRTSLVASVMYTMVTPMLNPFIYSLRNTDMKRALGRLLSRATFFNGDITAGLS
Method in brief: as §1

[13] = system: T13, OR7C1 V126I E171K
T13 sequence (whole entry): T12 sequence (whole entry) with V126I, E171K
Method in brief: as §1

[14] = molecular target: T14, OR7C2 (Homo sapiens) (UniProt O60412)
T14 sequence (whole entry): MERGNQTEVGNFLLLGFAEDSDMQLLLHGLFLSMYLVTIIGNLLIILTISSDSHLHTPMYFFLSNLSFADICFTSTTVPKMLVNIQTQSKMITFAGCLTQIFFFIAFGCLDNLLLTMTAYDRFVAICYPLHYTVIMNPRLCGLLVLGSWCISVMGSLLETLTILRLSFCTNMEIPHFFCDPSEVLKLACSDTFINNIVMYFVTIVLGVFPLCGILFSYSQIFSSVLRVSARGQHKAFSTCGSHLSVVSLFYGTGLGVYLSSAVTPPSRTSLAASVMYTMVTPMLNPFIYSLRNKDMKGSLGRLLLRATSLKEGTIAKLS
Method in brief: as §1

[15] = molecular target: T15, OR7D2 (Homo sapiens) (UniProt Q96RA2)
T15 sequence (whole entry): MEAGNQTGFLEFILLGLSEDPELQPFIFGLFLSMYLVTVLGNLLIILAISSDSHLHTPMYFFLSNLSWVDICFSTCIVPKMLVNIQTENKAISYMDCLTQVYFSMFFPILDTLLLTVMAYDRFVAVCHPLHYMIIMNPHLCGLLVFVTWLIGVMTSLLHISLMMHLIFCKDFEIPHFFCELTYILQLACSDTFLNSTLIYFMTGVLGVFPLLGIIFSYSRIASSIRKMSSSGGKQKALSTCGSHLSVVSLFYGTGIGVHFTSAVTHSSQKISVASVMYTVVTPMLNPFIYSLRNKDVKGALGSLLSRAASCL
Method in brief: as §1

[16] = molecular target: T16, OR7D4 (Homo sapiens) (UniProt Q8NG98)
T16 sequence (whole entry): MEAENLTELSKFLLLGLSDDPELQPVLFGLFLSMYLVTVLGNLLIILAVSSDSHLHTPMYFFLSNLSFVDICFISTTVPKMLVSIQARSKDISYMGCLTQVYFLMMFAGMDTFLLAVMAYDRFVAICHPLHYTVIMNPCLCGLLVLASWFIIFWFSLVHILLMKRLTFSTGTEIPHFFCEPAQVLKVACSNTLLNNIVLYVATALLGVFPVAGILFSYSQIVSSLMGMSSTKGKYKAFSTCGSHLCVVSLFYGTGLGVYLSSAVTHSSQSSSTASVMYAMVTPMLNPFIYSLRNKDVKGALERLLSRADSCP
Method in brief: as §1

[17] = system: T17, OR7D4 R88W
T17 sequence (whole entry): T16 sequence (whole entry) with R88W
Method in brief: as §1

[18] = system: T18, OR7D4
T18 sequence (whole entry): T16 sequence (whole entry) with R88W, T133M
Method in brief: as §1

[19] = molecular target: T19, OR7E24 (Homo sapiens) (UniProt Q6IFN5)
T19 sequence (whole entry): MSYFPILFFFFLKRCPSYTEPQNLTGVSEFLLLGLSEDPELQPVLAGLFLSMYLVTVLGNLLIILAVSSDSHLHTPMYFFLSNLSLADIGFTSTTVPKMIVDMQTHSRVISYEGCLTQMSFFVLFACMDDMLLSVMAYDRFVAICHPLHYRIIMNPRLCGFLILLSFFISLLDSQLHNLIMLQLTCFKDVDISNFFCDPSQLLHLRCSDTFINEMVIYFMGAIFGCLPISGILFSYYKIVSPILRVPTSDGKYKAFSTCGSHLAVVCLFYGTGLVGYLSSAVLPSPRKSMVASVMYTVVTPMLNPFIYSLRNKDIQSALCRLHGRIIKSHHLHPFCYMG
Method in brief: as §1

[20] = molecular target: T20, OR7G1 (Homo sapiens) (UniProt Q8NGA0)
T20 sequence (whole entry): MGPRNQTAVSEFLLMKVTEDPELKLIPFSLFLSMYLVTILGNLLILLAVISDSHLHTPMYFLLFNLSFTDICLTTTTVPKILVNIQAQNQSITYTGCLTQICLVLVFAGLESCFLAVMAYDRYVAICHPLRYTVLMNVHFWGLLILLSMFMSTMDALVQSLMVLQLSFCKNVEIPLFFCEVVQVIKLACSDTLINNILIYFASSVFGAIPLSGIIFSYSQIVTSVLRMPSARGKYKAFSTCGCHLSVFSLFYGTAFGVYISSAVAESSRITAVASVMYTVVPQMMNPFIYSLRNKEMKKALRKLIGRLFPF
Method in brief: as §1
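Note: active if original authors judged signal statistically different from baseline.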

SMILES	odorant receptor agonist call [1]	odorant receptor agonist call [2]	odorant receptor agonist call [3]	odorant receptor agonist call [4]	odorant receptor agonist call [5]	odorant receptor agonist call [6]	odorant receptor agonist call [7]	odorant receptor agonist call [8]	odorant receptor agonist call [9]	odorant receptor agonist call [10]	odorant receptor agonist call [11]	odorant receptor agonist call [12]	odorant receptor agonist call [13]	odorant receptor agonist call [14]	odorant receptor agonist call [15]	odorant receptor agonist call [16]	odorant receptor agonist call [17]	odorant receptor agonist call [18]	odorant receptor agonist call [19]	odorant receptor agonist call [20]
CC1=NC(C)C(C)S1 (centres undefined)	inactive	inactive	inactive	inactive	inactive	inactive	inactive	inactive	inactive	inactive	inactive	inactive	inactive	inactive	inactive	inactive	inactive	inactive	inactive	inactive
Cc1cnc(C)c(C)n1	inactive	inactive	inactive	inactive	inactive	inactive	inactive	inactive	inactive	inactive	inactive	inactive	inactive	inactive	inactive	inactive	inactive	inactive	inactive	inactive
CCCCC(S)C(C)CO (centres undefined)	inactive		inactive		inactive	inactive	inactive	inactive	inactive	active		inactive		inactive	inactive	inactive			inactive	inactive
